Reference: ChEMBL document CHEMBL1143326, “Single-step high-yield radiosynthesis and evaluation of a sensitive 18F-labeled ligand for imaging brain peripheral benzodiazepine receptors with PET” (J Med Chem, 2009)

Legend:
[1] = target: Translocator protein (Rattus norvegicus, UniProt P16257); assay: Displacement of [3H]PK11195 from rat PBR receptor
[2] = target: Translocator protein (Homo sapiens, UniProt P30536); assay: Displacement of [3H]PK11195 from human PBR receptor
In short: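 Competition binding against [3H]PK 11195 in human brain tissue (mitochondrial fraction of brain homogenate). The tissue came from the NIMH Clinical Brain Disorders Branch. Affinity is expressed as Ki.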

[3] = Displacement of [3H]PK11195 from monkey PBR receptor; parameters: species or system Macaca mulatta
[4] = Distribution coefficient, log D at pH 7.4; format: physicochemical; conditions: octanol/water
In short: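 Radioligand partitioned between n-octanol and sodium phosphate buffer (0.15 M, pH 7.4); LogD taken as log of the distribution coefficient; n = 6.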

[5] = system: Plasma; assay: Drug distribution in monkey plasma; format: ADME, cell-free, Macaca mulatta; conditions: rhesus monkey
In short: (§1)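 Radioligand incubated in vitro with monkey whole blood, then centrifuged; radioactivity counted in the plasma and cell fractions; n = 4.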

[6] = Stability in rat plasma at 3.78 ug/kg, iv after 10.9 mins; format: ADME, organism-based; conditions: 0.00378 mg/kg, read-out: Stability
[7] = system: Plasma; assay: Drug level in rat plasma assessed as unchanged drug level at >1.39 Ci/umol, iv after 60 mins; format: ADME, organism-based; conditions: in vivo, 1 h
[8] = system: Blood; assay: Drug level in monkey blood assessed as drug distribution in cellular compartment; format: ADME, tissue-based, Macaca mulatta; conditions: rhesus monkey; in short: as §1
[9] = Drug level in rat urine assessed as drug recovery into acetonitrile analytes at >1.39 Ci/umol, iv after 60 mins; format: ADME, organism-based; conditions: read-out: Drug uptake
[10] = Drug level in rat plasma assessed as drug recovery into acetonitrile analytes at >1.39 Ci/umol, iv after 60 mins; format: ADME, organism-based; conditions: read-out: Drug uptake
[11] = Stability in rat brain assessed as unchanged drug level at 2 uCi upto 60 mins; format: ADME, tissue-based; conditions: read-out: Stability
[12] = Drug level in rat brain assessed as drug recovery into acetonitrile analytes at >1.39 Ci/umol, iv after 60 mins; format: ADME, organism-based; conditions: read-out: Drug uptake
[13] = Stability in rat plasma assessed as drug recovery at 1.36 Ci/umol, iv after 30 mins; format: ADME, organism-based; conditions: read-out: Stability
In short: (§2)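 Isoflurane-anaesthetised rat at 37 °C given no-carrier-added radioligand i.v. (mass dose 0.85 μg/kg); sacrifice at 30 min. Plasma and brain homogenate (saline plus acetonitrile) extracted into acetonitrile; supernatants analysed by reverse-phase radio-HPLC (C18, MeOH/H2O/Et3N 75:25:0.1); recovery of radioactivity and parent fraction measured.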

[14] = Stability in rhesus monkey plasma assessed as unchanged drug level after 45 mins by HPLC; format: ADME, cell-free, Macaca mulatta; conditions: read-out: Stability
In short: (§3)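 Radioligand incubated for at least 45 min at room temperature in monkey whole blood or plasma. Sample mixed with acetonitrile and centrifuged; supernatant analysed by reverse-phase radio-HPLC.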

[15] = system: Plasma; assay: Stability in rat plasma assessed as drug recovery into acetonitrile analytes at 3.78 ug/kg, iv; conditions: 0.00378 mg/kg
[16] = Stability in rat brain assessed as drug recovery at 1.36 Ci/umol, iv after 30 mins; format: ADME, organism-based; conditions: read-out: Stability; in short: as §2
[17] = Stability in sodium phosphate buffer at pH 7.4 after 2 hrs by HPLC; format: physicochemical; conditions: pH 7.4, 2 h
In short: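 Radioligand held in sodium phosphate buffer (0.15 M, pH 7.4) for 2 h at room temperature; analysed by HPLC.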

[18] = Stability in rat plasma at 3.78 ug/kg, iv after 7.3 mins; format: ADME, organism-based; conditions: 0.00378 mg/kg, read-out: Stability
[19] = Stability in rhesus monkey whole blood assessed as unchanged drug level after 45 mins by HPLC; format: ADME, tissue-based, Macaca mulatta; conditions: read-out: Stability; in short: as §3
[20] = system: Plasma; assay: Fraction unbound in human plasma; format: ADME, cell-free
In short: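 Radioligand added to pooled human plasma and ultrafiltered at 5000g through Centrifree units; all filter-unit components counted for radioactivity to give the free fraction; n = 3.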

[21] = Stability in rat plasma at 3.78 ug/kg, iv after 94.3 mins; format: ADME, organism-based; conditions: 0.00378 mg/kg, read-out: Stability
[22] = system: Brain; assay: Stability in rat brain assessed as drug recovery into acetonitrile analytes at 3.78 ug/kg, iv; format: ADME, organism-based; conditions: in vivo, 0.00378 mg/kg
[23] = system: Brain; assay: Drug level in rhesus monkey brain assessed as standard uptake value in choroid plexus of fourth ventricle at 2.76 to 5.8 mCi, iv; format: ADME, organism-based, Macaca mulatta; conditions: in vivo
In short: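 Male rhesus monkeys (11–15 kg) anaesthetised with ketamine, then 1.6% isoflurane. Bolus i.v. radioligand (2.76–5.80 mCi; 0.068–0.276 μg/kg) given; PET for up to 300 min, co-registered with T1 MRI. Regional radioactivity expressed as %SUV; n = 4.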

[24] = Stability in rat brain at 3.78 ug/kg, iv after 95 mins; format: ADME, organism-based; conditions: 0.00378 mg/kg, read-out: Stability
[25] = Drug level in rat urine assessed as unchanged drug level at >1.39 Ci/umol, iv after 60 mins; format: ADME, organism-based; conditions: in vivo, 1 h
[26] = Drug level in rat brain assessed as unchanged drug level at >1.39 Ci/umol, iv after 60 mins; format: ADME, organism-based; conditions: read-out: Drug uptake
[27] = system: Plasma; assay: Drug level in rat plasma assessed generation of polar radiometabolites as at 74.6 uCi, iv after 30 mins; format: ADME, organism-based; conditions: in vivo, 0.5 h
[28] = system: Plasma; assay: Drug level in rat plasma assessed as standard uptake value at 74.6 uCi, iv after 30 mins; format: ADME, organism-based; conditions: in vivo, 0.5 h
[29] = system: Brain; assay: Stability in rat brain assessed as conversion into polar radiometabolites at 10 uCi after 30 mins; format: ADME, tissue-based; conditions: 0.5 h
In short: (§4)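 Radioligand incubated for 30 min with rat brain homogenate or rat whole blood; conversion to polar species eluting at the solvent front measured by reverse-phase radio-HPLC.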

[30] = system: Brain; assay: Drug level in rat brain assessed generation of polar radiometabolites as at 74.6 uCi, iv after 30 mins; format: ADME, organism-based; conditions: in vivo, 0.5 h
[31] = system: Brain; assay: Drug level in rat brain assessed as standard uptake value at 74.6 uCi, iv after 30 mins; format: ADME, organism-based; conditions: in vivo, 0.5 h
[32] = Stability in rat whole blood assessed as conversion into polar radiometabolites at 10 uCi after 30 mins; format: ADME, tissue-based; conditions: 0.5 h; in short: as §4
[33] = system: Blood; assay: Drug level in rat blood assessed as standard uptake value at 74.6 uCi, iv after 30 mins; format: ADME, organism-based; conditions: in vivo, 0.5 h

Translocator protein (Homo sapiens, UniProt P30536), sequence (P30536 whole entry): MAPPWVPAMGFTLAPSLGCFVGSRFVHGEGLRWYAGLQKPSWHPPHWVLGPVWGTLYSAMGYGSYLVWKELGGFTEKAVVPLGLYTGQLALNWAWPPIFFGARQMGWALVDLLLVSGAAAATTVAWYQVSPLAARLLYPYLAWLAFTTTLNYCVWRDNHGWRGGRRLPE
Translocator protein (Rattus norvegicus, UniProt P16257), sequence (P16257 whole entry, looked up): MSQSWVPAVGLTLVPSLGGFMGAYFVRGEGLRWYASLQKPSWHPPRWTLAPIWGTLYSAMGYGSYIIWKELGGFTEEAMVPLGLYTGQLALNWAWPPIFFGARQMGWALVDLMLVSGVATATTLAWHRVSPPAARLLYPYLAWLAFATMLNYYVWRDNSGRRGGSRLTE

`COc1ccc(OC)c(CN(C(=O)CF)c2ccccc2Oc2ccccc2)c1` gave a Ki [1] of 0.18 nM, a Ki [2] of 0.997 nM and a Ki [3] of 0.318 nM. For the same molecule, the logD [4] was 4.05.
For `COc1ccc(OC)c(CN(C(=O)C[18F])c2ccccc2Oc2ccccc2)c1`, the Drug uptake [5] was 6.6%, the remaining at 0.181667 h [6] was 37.6% and the Drug uptake [7] was 14.2%. It also gave a Drug uptake [8] of 93.4%, a recovery at 1 h [9] of 80.3% and a recovery at 1 h [10] of 93.2%. For the same molecule, the remaining at 1 h [11] was over 99.2%, the recovery at 1 h [12] was 91% and the remaining at 0.5 h [13] was 92.7%. The remaining at 0.75 h [14] was 97.2%, the Stability [15] was 93% and the remaining at 0.5 h [16] was 85.1%. The Stability [17] was “Stable”, the remaining at 0.121667 h [18] was 44.6% and the remaining at 0.75 h [19] was 95.5%. For the same molecule, the Fu [20] was 0.7%, the remaining at 1.57167 h [21] was 5.7% and the Stability [22] was 81.8%. For the same molecule, the Activity [23] was 350%, the remaining at 95 min [24] was 39.2% and the Drug uptake [25] was 0.2%. The remaining at 1 h [26] was 32.6%.
`O=C(C[18F])Nc1ccccc1Oc1ccccc1` gave an Activity [27] of over 99%, a Drug uptake [28] of 226% and a Stability [29] of over 99.9%. It also gave an Activity [30] of over 99%, a Drug uptake [31] of 120% and a Stability [32] of over 99.9%. It also gave a Drug uptake [33] of 196%.
`COc1ccc(OC)c(CN(C(C)=O)c2cc(F)ccc2Oc2ccccc2)c1` gave a Ki [1] of 0.0726 nM and a Ki [2] of 0.242 nM.
